Common to all, as to type: cell-based
Parameters in all cases: scale not given: the % may be the effect or the level left

In experiment [1] the target is Autotaxin (Homo sapiens) (UniProt Q13822). Briefly: Activity of human autotaxin in human […] cells assessed as effect on enzyme-mediated of FS3 hydrolysis at 1 uM. An outline of the steps: (§1)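 ATX source: serum-free conditioned medium from MDA-MB-435 cells (24-30 h), with 20% ethylene glycol added, concentrated ~10-fold and exchanged into 50 mM Tris pH 7.4. Assay: FS-3 substrate 1 μM final, fatty-acid-free BSA 30 μM, Tris pH 8 buffer with Mg2+, Ca2+, K+ and NaCl. Read fluorescence at ex 485/em 538 nm every 5 min. % inhibition vs vehicle at 1 h, after no-medium background subtraction; mean ± SD, ≥3 wells.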

For experiment [2] the target is unchanged. Put plainly: Activity of human autotaxin in human […] cells assessed as effect on enzyme-mediated of FS3 hydrolysis at 0.1 uM. In a few lines:
as §1

Experiment [3] shares this target. Put plainly: Activity of human autotaxin in human […] cells assessed as effect on enzyme-mediated of FS3 hydrolysis at 10 uM. An outline of the steps: as §1

Drawing on ChEMBL document CHEMBL1138619, “Autotaxin structure-activity relationships revealed through lysophosphatidylcholine analogs” (Bioorg Med Chem, 2009), this text covers Activity for 35 compounds.

In the case of `CCCCCCCCCCCCCCCCCCOP(=O)([O-])NCC[N+](C)(C)C`, the results for the Activity on Autotaxin (Homo sapiens) [1], on Autotaxin (Homo sapiens) [2] and on Autotaxin (Homo sapiens) [3] were 74%, 86% and 29%, respectively.

Turning to `CCCCCCCCCCCCCCOP(=O)([O-])CCC[N+](C)(C)C`, the Activity at Autotaxin (Homo sapiens) [1] was 90%; on Autotaxin (Homo sapiens) [2], 94%; on Autotaxin (Homo sapiens) [3] it was 71%.

Turning to `CCCCCCCCCCCCCCCCOC[C@H](O)COP(=O)([O-])CCC[N+](C)(C)C`, the Activity at Autotaxin (Homo sapiens) [1] came out at 86%; on Autotaxin (Homo sapiens) [2], 82%; at Autotaxin (Homo sapiens) [3] it was 76%.

For `CCCCCCCCCCCCCCCCOP(=O)([O-])OCC[N+](C)(C)C`, the Activity is 113% at Autotaxin (Homo sapiens) [1], 114% on Autotaxin (Homo sapiens) [2] and 92% at Autotaxin (Homo sapiens) [3].

`CCCCCCCCCCCCCCCCCCOC[C@H](O)COP(=O)([O-])CCC[N+](C)(C)C`: the results for the Activity at Autotaxin (Homo sapiens) [1], at Autotaxin (Homo sapiens) [2] and at Autotaxin (Homo sapiens) [3] were 77%, 78% and 68%, respectively.

Turning to `CCCCCCCCCCCCCCCCOP(=O)([O-])CCC[N+](C)(C)C`, the Activity at Autotaxin (Homo sapiens) [1] was 94%; on Autotaxin (Homo sapiens) [2], 97%; at Autotaxin (Homo sapiens) [3], 91%.

Consider `CCCCCCCCCCC(=O)OC[C@@H](O)COP(=O)([O-])OCC[N+](C)(C)C`, for which the Activity was 101% at Autotaxin (Homo sapiens) [1], 101% on Autotaxin (Homo sapiens) [2] and 85% at Autotaxin (Homo sapiens) [3].

With `CCCCCCCCCCOC[C@@H](O)COP(=O)([O-])CCC[N+](C)(C)C`, the Activity on Autotaxin (Homo sapiens) [1] turned out to be 95%; at Autotaxin (Homo sapiens) [2], 101%; on Autotaxin (Homo sapiens) [3], 103%.

Take `CCCCCCCCC(=O)OC[C@@H](O)COP(=O)([O-])OCC[N+](C)(C)C`: the Activity was 81% at Autotaxin (Homo sapiens) [1], 94% at Autotaxin (Homo sapiens) [2] and 101% at Autotaxin (Homo sapiens) [3].

Regarding `CCCCCCCCCCCCCCCCCCC(=O)OC[C@@H](O)COP(=O)(O)O`, the Activity was found to be 74% at Autotaxin (Homo sapiens) [1], 89% at Autotaxin (Homo sapiens) [2] and 36% on Autotaxin (Homo sapiens) [3].

`CCCCCCCCCCCCCCOC[C@H](O)COP(=O)([O-])CCC[N+](C)(C)C`: the Activity at Autotaxin (Homo sapiens) [1] turned out to be 95%; on Autotaxin (Homo sapiens) [2], 97%; at Autotaxin (Homo sapiens) [3] it was 80%.

Regarding `CCCCCCCCCCCCCCCCCCP(=O)([O-])OCC[N+](C)(C)C`, the Activity was 96% at Autotaxin (Homo sapiens) [1], 110% at Autotaxin (Homo sapiens) [2] and 44% at Autotaxin (Homo sapiens) [3].

Consider `CCCCCCCCC/C=C/CCCCCCCC(=O)OC[C@@H](O)COP(=O)([O-])OCC[N+](C)(C)C`, for which the Activity on Autotaxin (Homo sapiens) [1] was determined as 55%; on Autotaxin (Homo sapiens) [2], 92%; at Autotaxin (Homo sapiens) [3], 17%.

In the case of `CCCCCCCCCCCCOC[C@@H](O)COP(=O)([O-])CCC[N+](C)(C)C`, the Activity on Autotaxin (Homo sapiens) [1] was determined as 96%; at Autotaxin (Homo sapiens) [2] it was 99%; on Autotaxin (Homo sapiens) [3], 89%.

As for `CCCCCCC(=O)OC[C@@H](O)COP(=O)([O-])OCC[N+](C)(C)C`, the Activity at Autotaxin (Homo sapiens) [1] worked out at 100%; on Autotaxin (Homo sapiens) [2] it was 104%; at Autotaxin (Homo sapiens) [3], 97%.

For `CCCCCCCCCCCCCCCCCCC(=O)OC[C@@H](O)COP(=O)([O-])OCC[N+](C)(C)C`, the Activity stood at 99% at Autotaxin (Homo sapiens) [1], 111% on Autotaxin (Homo sapiens) [2] and 59% on Autotaxin (Homo sapiens) [3].

`CCCCCCCCCCCCCCOP(=O)([O-])NCC[N+](C)(C)C`: the Activity was found to be 90% on Autotaxin (Homo sapiens) [1], 89% at Autotaxin (Homo sapiens) [2] and 75% on Autotaxin (Homo sapiens) [3].

Consider `CCCCCCCCC/C=C/CCCCCCCC(=O)OC[C@@H](O)COP(=O)(O)O`, for which the Activity at Autotaxin (Homo sapiens) [1] is 23%; at Autotaxin (Homo sapiens) [2], 90%; at Autotaxin (Homo sapiens) [3], 2%.

For the compound `CCCCCCCCCCCCC(=O)OC[C@@H](O)COP(=O)([O-])OCC[N+](C)(C)C`, the Activity at Autotaxin (Homo sapiens) [1] worked out at 97%; at Autotaxin (Homo sapiens) [2], 102%; on Autotaxin (Homo sapiens) [3] it was 66%.

With `CCCCCCCCCCOC[C@H](O)COP(=O)([O-])CCC[N+](C)(C)C`, the figures for the Activity on Autotaxin (Homo sapiens) [1], on Autotaxin (Homo sapiens) [2] and at Autotaxin (Homo sapiens) [3] were 96%, 97% and 89%, respectively.

In the case of `CCCCCCCCCCCCCCCCCOC[C@@H](O)COP(=O)([O-])OCC[N+](C)(C)C`, the Activity at Autotaxin (Homo sapiens) [1] was 89%; at Autotaxin (Homo sapiens) [2] it was 100%; at Autotaxin (Homo sapiens) [3], 49%.

For the compound `CCCCCCCCCCCCCCCCCCOC[C@@H](O)COP(=O)([O-])CCC[N+](C)(C)C`, the Activity at Autotaxin (Homo sapiens) [1] stood at 89%; on Autotaxin (Homo sapiens) [2] it was 81%; at Autotaxin (Homo sapiens) [3], 76%.

As for `CCCCCCCCCCCCCCCCC(=O)OC[C@@H](O)COP(=O)(O)O`, the Activity on Autotaxin (Homo sapiens) [1] turned out to be 49%; at Autotaxin (Homo sapiens) [2], 74%; on Autotaxin (Homo sapiens) [3], 5%.

Take `CCCCCCCCCCCCCCOC[C@@H](O)COP(=O)([O-])CCC[N+](C)(C)C`: the Activity on Autotaxin (Homo sapiens) [1] came to 85%; at Autotaxin (Homo sapiens) [2], 98%; on Autotaxin (Homo sapiens) [3] it was 76%.

Regarding `CCCCCCCCCCCCOC[C@H](O)COP(=O)([O-])CCC[N+](C)(C)C`, the values for the Activity at Autotaxin (Homo sapiens) [1], on Autotaxin (Homo sapiens) [2] and at Autotaxin (Homo sapiens) [3] were 95%, 98% and 87%, respectively.

`CCCCCCCC/C=C\CCCCCCCCOP(=O)(O)OCC[N+](C)(C)C`: the figures for the Activity on Autotaxin (Homo sapiens) [1], at Autotaxin (Homo sapiens) [2] and at Autotaxin (Homo sapiens) [3] were 100%, 101% and 79%, respectively.

On to `CCCCCCCCCCCCCCOP(=O)([O-])OCC[N+](C)(C)C`, for which the Activity stood at 112% on Autotaxin (Homo sapiens) [1], 110% at Autotaxin (Homo sapiens) [2] and 91% on Autotaxin (Homo sapiens) [3].

As to `CCCCCCCCCCCCCCC(=O)OC[C@@H](O)COP(=O)([O-])OCC[N+](C)(C)C`, the Activity on Autotaxin (Homo sapiens) [1] is 80%; on Autotaxin (Homo sapiens) [2], 72%; on Autotaxin (Homo sapiens) [3], 36%.

Regarding `CCCCCCCC/C=C\CCCCCCCCOP(=O)([O-])OCC[N+](C)(C)C`, the Activity on Autotaxin (Homo sapiens) [1] came to 59%; on Autotaxin (Homo sapiens) [2], 105%; at Autotaxin (Homo sapiens) [3], 8%.

Take `CCCCCCCCCCCCCCCCCCOP(=O)([O-])OCC[N+](C)(C)C`: the Activity at Autotaxin (Homo sapiens) [1] is 116%; on Autotaxin (Homo sapiens) [2], 114%; at Autotaxin (Homo sapiens) [3], 102%.

With `CCCCCCCCCCCCCCCCOP(=O)([O-])NCC[N+](C)(C)C`, the Activity at Autotaxin (Homo sapiens) [1] is 81%; on Autotaxin (Homo sapiens) [2], 81%; on Autotaxin (Homo sapiens) [3], 77%.

As to `CCCCCCCCCCCCCCCCOC[C@@H](O)COP(=O)([O-])CCC[N+](C)(C)C`, the Activity at Autotaxin (Homo sapiens) [1] was determined as 82%; at Autotaxin (Homo sapiens) [2], 83%; at Autotaxin (Homo sapiens) [3], 72%.

For the compound `CCCCCCCCC/C=C/CCCCCCCOP(=O)([O-])NCC[N+](C)(C)C`, the results for the Activity on Autotaxin (Homo sapiens) [1], at Autotaxin (Homo sapiens) [2] and at Autotaxin (Homo sapiens) [3] were 89%, 93% and 74%, respectively.

In the case of `CCCCCCCCCCCCCCCCC(=O)OC[C@@H](O)COP(=O)([O-])OCC[N+](C)(C)C`, the Activity on Autotaxin (Homo sapiens) [1] was 89%; on Autotaxin (Homo sapiens) [2], 109%; on Autotaxin (Homo sapiens) [3] it was 36%.

For the compound `CCCCCCCCCCCCCCCCCCCOC[C@@H](O)COP(=O)([O-])OCC[N+](C)(C)C`, the Activity at Autotaxin (Homo sapiens) [1] stood at 86%; on Autotaxin (Homo sapiens) [2], 92%; at Autotaxin (Homo sapiens) [3], 44%.
